Values after ≈ are worked out from the molar mass of the structure shown.
Tests used:
[1] = tested on: Escherichia coli; experiment: Inhibition of protein translation/transcription in Escherichia coli S30 cell extract using circular DNA with pBESTluc after 60 mins by luciferase reporter gene assay; type: functional; conditions: 1 h
How it was run: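 E. coli S30 circular-DNA coupled transcription/translation kit with the pBESTluc template (firefly luciferase under the tac promoter). S30 extract, amino acids and premix are combined with compound in DMSO, and the reaction is started with DNA. Incubation is 60 min at 37 °C, stopped on ice, then luciferase luminescence is read.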

[2] = tested on: Clostridioides difficile; experiment: Bactericidal activity against Clostridium difficile ATCC 700057 incubated for 24 hrs […] by MABA; type: functional; conditions: ATCC 700057, 24 h
[3] = tested on: Klebsiella pneumoniae; experiment: Antibacterial activity against Klebsiella pneumoniae ATCC 12019 incubated for 24 hrs under aerobic condition by MABA; type: functional; conditions: ATCC 12019, 24 h, read-out: MIC100
How it was run: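 Mid-log cultures at OD 0.5 were exposed to serial dilutions under aerobic conditions at 37 °C for 24 h. Resazurin was then added from a 0.08% stock for 1 h. MIC100 was the lowest concentration where the dye stayed blue (pink means growth). Absorbance was also read at 570 and 600 nm.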

[4] = Cmax in Balb/c mouse at 3 mg/kg, iv; type: ADME, organism-based; set-up: dose 3 mg/kg, route intravenous; conditions: in vivo
How it was run: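 Single IV dose of 3 mg/kg in BALB/c mice (n = 3). Serum concentration-time data were used to derive t1/2, Cmax and AUC over 0–24 h and to infinity.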

CC[C@]1(C)C[C@@H](OC(=O)CSC(C)(C)CNC(=O)[C@H](N)CC(C)C)[C@]2(C)[C@H](C)CC[C@]3(CC[C@@H](O)[C@H]32)[C@@H](C)[C@@H]1O
IC50 [1]: 0.09 µg/mL (≈ 0.154 µM) | MBC [2]: 1.56 µg/mL (≈ 2.68 µM) | MIC [3]: 12.5 µg/mL (≈ 21.4 µM) | Cmax [4]: 1910 ng/mL

— ChEMBL document CHEMBL4229550, “An antimycobacterial pleuromutilin analogue effective against dormant bacilli” (Bioorg Med Chem, 2018)
